Laboratory results published in ChEMBL document CHEMBL4014344, “Discovery of the Soluble Guanylate Cyclase Stimulator Vericiguat (BAY 1021189) for the Treatment of Chronic Heart Failure” (J Med Chem, 2017).

Columns and labels:
[1] = biological target: T1, Guanylate cyclase soluble subunit alpha-1 (Rattus norvegicus) (UniProt P19686); assay: Stimulation of rat recombinant sGCalpha1 subunit expressed in CHO cells using alpha-[32P]GTP as substrate assessed as >=3 fold increase in [32P]cGMP formation after 10 mins by radioimmunoassay; format: cell-based
T1 sequence (whole entry): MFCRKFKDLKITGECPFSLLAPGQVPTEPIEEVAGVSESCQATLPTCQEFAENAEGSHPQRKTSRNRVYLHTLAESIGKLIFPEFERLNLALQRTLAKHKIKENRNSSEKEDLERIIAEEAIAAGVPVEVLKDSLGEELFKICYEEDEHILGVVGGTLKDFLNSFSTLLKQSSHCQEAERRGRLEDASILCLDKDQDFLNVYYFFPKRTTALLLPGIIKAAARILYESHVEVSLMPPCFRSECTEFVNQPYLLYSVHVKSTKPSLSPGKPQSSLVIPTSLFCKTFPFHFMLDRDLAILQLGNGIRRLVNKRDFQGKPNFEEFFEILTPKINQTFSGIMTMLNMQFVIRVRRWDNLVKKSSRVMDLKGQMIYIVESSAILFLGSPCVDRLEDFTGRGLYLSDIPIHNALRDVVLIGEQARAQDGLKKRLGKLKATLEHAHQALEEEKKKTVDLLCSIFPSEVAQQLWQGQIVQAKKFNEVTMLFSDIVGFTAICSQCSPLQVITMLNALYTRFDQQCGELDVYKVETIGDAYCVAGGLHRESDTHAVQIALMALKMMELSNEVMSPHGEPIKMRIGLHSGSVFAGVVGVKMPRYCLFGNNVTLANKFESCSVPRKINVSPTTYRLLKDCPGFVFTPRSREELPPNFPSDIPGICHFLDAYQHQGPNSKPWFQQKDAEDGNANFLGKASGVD

[2] = Clearance in rat hepatocytes at 1 uM up to 90 mins by LC-MS/MS analysis; format: ADME, cell-based, Hepatocyte
Outline: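 Rat hepatocytes at 1 × 10^6 viable cells/mL (trypan blue-corrected) in Williams' medium E, 1 μM substrate, MeCN ≤1%, 37 °C, pH 7.4. Sampled at 2−90 min, quenched with MeCN, analysed by LC-MS/MS.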

[3] = Efflux ratio of apparent permeability in human Caco2 cells; format: ADME, cell-based; conditions: Caco-2
Outline: (§1)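 Caco-2 cells grown 14−16 d on inserts. Compound dissolved in DMSO and diluted to final 2 μM in HBSS with glucose (19.9 mM) and HEPES (9.8 mM). Added apically (A−B) or basolaterally, incubated 2 h at 37 °C. Both compartments analysed by LC-MS to calculate Papp. Efflux ratio = Papp B−A/Papp A−B. Lucifer yellow monolayer integrity check.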

[4] = Apparent permeability across apical to basolateral side in human Caco2 cells at 2 uM after 2 hrs by LC-MS analysis; format: ADME, cell-based; conditions: Caco-2; outline: as §1
[5] = tested on: Saphenous artery; assay: Vasorelaxant activity in nirate-tolerant Chinchilla rabbit saphenous artery ring administered at the beginning of the last resting period of 28 mins in presence of sorbide dinitrate; format: functional; conditions: Oryctolagus cuniculus
[6] = tested on: Saphenous artery; assay: Vasorelaxant activity in normal Chinchilla rabbit saphenous artery ring administered at the beginning of the last resting period of 28 mins; format: functional; conditions: Oryctolagus cuniculus
[7] = Clearance in iv dosed Wistar rat blood after 24 hrs by LC-MS analysis; format: ADME, organism-based; conditions: whole blood
Outline: (§2)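 Male Wistar rats and female beagle dogs. iv in plasma/DMSO (rat) or H2O/PEG 400/EtOH (dog). Oral gavage in H2O/PEG 400/EtOH for both. Rats jugular-catheterised ≥1 d before dosing. Usually >10 blood samples, at least two after 24 h. Plasma quantified by LC-MS with internal standard. CL, t1/2, Vss and F calculated from plasma curves. Blood clearance via blood/plasma ratio (20 min blood incubation).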

[8] = Volume of distribution at steady state in iv dosed Wistar rat after 24 hrs by LC-MS analysis; format: ADME, organism-based; conditions: in vivo, read-out: Vdss; outline: as §2
[9] = Terminal half life in iv dosed Beagle dog blood after 24 hrs by LC-MS analysis; format: ADME, organism-based, Canis lupus familiaris; conditions: whole blood, read-out: beta t1/2 (converted); outline: as §2
[10] = Clearance in iv dosed Beagle dog blood after 24 hrs by LC-MS analysis; format: ADME, organism-based, Canis lupus familiaris; conditions: whole blood; outline: as §2
[11] = Oral bioavailability in Wistar rat administered via oral gavage after 24 hrs by LC-MS analysis; format: ADME, organism-based; conditions: in vivo; outline: as §2
[12] = Oral bioavailability in Beagle dog administered via oral gavage after 24 hrs by LC-MS analysis; format: ADME, organism-based, Canis lupus familiaris; conditions: in vivo; outline: as §2
[13] = Volume of distribution at steady state in iv dosed Beagle dog after 24 hrs by LC-MS analysis; format: ADME, organism-based, Canis lupus familiaris; conditions: in vivo, read-out: Vdss; outline: as §2
[14] = Terminal half life in iv dosed Wistar rat blood after 24 hrs by LC-MS analysis; format: ADME, organism-based; conditions: whole blood, read-out: beta t1/2 (converted); outline: as §2
[15] = Plasma clearance in iv dosed Beagle dog after 24 hrs by LC-MS analysis; format: ADME, organism-based, Canis lupus familiaris
Outline: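 Female beagle dogs were dosed iv in an H2O/PEG 400/EtOH formulation. Blood was collected into heparinized tubes, and plasma was obtained by centrifugation at 1000g and stored at −20 °C if needed. Drug was quantified by LC-MS (selected ion monitoring or high-resolution) against an internal standard. Clearance was calculated from the plasma concentration–time course.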

Which MEC [1] does the source give for `COC(=O)N(CC(F)(F)F)c1c(N)nc(-c2nn(Cc3ccccc3F)c3ncccc23)nc1N` here?
The MEC was 0.1 µM.

What about the CLhep predicted at 1 µM [2] of the same compound?
The CLhep predicted at 1 µM was 15 mL/min/kg.

With `Nc1nc(-c2nn(Cc3ccccc3F)c3ncccc23)nc(N)c1N1CCOC1=O` as the compound, how does the MEC [1] read?
Its MEC is 0.3 µM.

What about the CLhep predicted at 1 µM [2] of the same compound?
Its CLhep predicted at 1 µM is 6.67 mL/min/kg.

What does the source list for `COC(=O)N(Cc1ccc(F)cc1)c1c(N)nc(-c2nn(Cc3ccccc3F)c3ncccc23)nc1N`?
MEC [1]: 0.7 µM; CLhep predicted at 1 µM [2]: 40 mL/min/kg

With `COC(=O)Nc1c(N)nc(-c2nn(Cc3ccccc3F)c3ncccc23)nc1N` as the compound, how does the efflux ratio [3] read?
The efflux ratio was 5.

And the Papp A→B at 2 h, 2 µM [4]?
Its Papp A→B at 2 h, 2 µM is 7.9 ×10⁻⁶ cm/s.

And the MEC [1]?
The MEC was 0.3 µM.

And the CLhep predicted at 1 µM [2]?
Its CLhep predicted at 1 µM is 1.67 mL/min/kg.

Which MEC [1] does the source give for `COC(=O)N(CC(F)F)c1c(N)nc(-c2nn(Cc3ccccc3F)c3ncccc23)nc1N` here?
The MEC was 0.1 µM.

What about the CLhep predicted at 1 µM [2] of the same compound?
The CLhep predicted at 1 µM was 6.67 mL/min/kg.

With `Nc1nc(-c2nn(Cc3ccccc3F)c3ncccc23)nc(N)c1N1C[C@@H](C(F)(F)F)OC1=O` as the compound, how does the MEC [1] read?
The MEC was 0.03 µM.

And the CLhep predicted at 1 µM [2]?
The CLhep predicted at 1 µM was 26.7 mL/min/kg.

Which results are given for `O=[N+]([O-])OCC(CO[N+](=O)[O-])O[N+](=O)[O-]` [NITROGLYCERIN]?
IC50 [5]: 9.6 nM; IC50 [6]: 1.9 nM

Which MEC [1] does the source give for `Nc1nc(-c2nn(Cc3ccccc3F)c3ncccc23)nc(N)c1NC(=O)OCC(F)(F)F` here?
The MEC was 0.2 µM.

And the CLhep predicted at 1 µM [2]?
The CLhep predicted at 1 µM was 35 mL/min/kg.

For `COC(=O)Nc1c(N)nc(-n2nc(Cc3ccccc3F)c3ncccc32)nc1N`, which clearance [7] is on record?
Its clearance is 16.7 mL/min/kg.

What about the MEC [1] of the same compound?
The MEC was 1.2 µM.

And the CLhep predicted at 1 µM [2]?
Its CLhep predicted at 1 µM is under 1.67 mL/min/kg.

What does the source list for `COC(=O)Nc1c(N)nc(-n2nc(Cc3ccccc3F)c3ncc(F)cc32)nc1N`?
Vd [8]: 0.5 L/kg; half-life [9]: 4.1 h; clearance [7]: 5 mL/min/kg; clearance [10]: 3.33 mL/min/kg; bioavailability [11]: 26%; MEC [1]: 0.5 µM; bioavailability [12]: 56%; CLhep predicted at 1 µM [2]: 1.67 mL/min/kg; Vd [13]: 1 L/kg; half-life [14]: 1.5 h

For `COC(=O)N(Cc1ccccc1F)c1c(N)nc(-c2nn(Cc3ccccc3F)c3ncccc23)nc1N`, which MEC [1] is on record?
The MEC was 0.1 µM.

And the CLhep predicted at 1 µM [2]?
Its CLhep predicted at 1 µM is 53.3 mL/min/kg.

For `COC(=O)N(CCO)c1c(N)nc(-c2nn(Cc3ccccc3F)c3ncccc23)nc1N`, which MEC [1] is on record?
The MEC was 0.3 µM.

What about the CLhep predicted at 1 µM [2] of the same compound?
The CLhep predicted at 1 µM was 61.7 mL/min/kg.

With `Nc1nc(-c2nn(Cc3ccccc3F)c3ncccc23)nc(N)c1NC(=O)OCC1CC1` as the compound, how does the MEC [1] read?
Its MEC is 0.2 µM.

And the CLhep predicted at 1 µM [2]?
The CLhep predicted at 1 µM was 23.3 mL/min/kg.

Which clearance [7] does the source give for `COC(=O)Nc1c(N)nc(-c2nn(Cc3ccccc3F)c3nnccc23)nc1N` here?
The clearance was 63.3 mL/min/kg.

And the MEC [1]?
The MEC was 2 µM.

What about the CLhep predicted at 1 µM [2] of the same compound?
Its CLhep predicted at 1 µM is under 1.67 mL/min/kg.

What does the source list for `COC(=O)N(C)c1c(N)nc(-c2nn(Cc3ccccc3F)c3ncccc23)nc1N` [RIOCIGUAT]?
Vd [8]: 1.2 L/kg; half-life [9]: 2.4 h; clearance [15]: 5 mL/min/kg; clearance [7]: 21.7 mL/min/kg; bioavailability [11]: 46%; MEC [1]: 0.03 µM; bioavailability [12]: 79%; CLhep predicted at 1 µM [2]: 3.33 mL/min/kg; Vd [13]: 0.7 L/kg; half-life [14]: 1.4 h

Which MEC [1] does the source give for `Nc1nc(-c2nn(Cc3ccccc3F)c3ncccc23)nc(N)c1N1C[C@H](C(F)(F)F)OC1=O` here?
The MEC was 0.2 µM.

Which results are given for `COC(=O)Nc1c(N)nc(-c2nc(Cc3ccccc3F)n3ncccc23)nc1N`?
Vd [8]: 0.3 L/kg; half-life [9]: 1.8 h; clearance [15]: 15 mL/min/kg; clearance [7]: 15 mL/min/kg; bioavailability [11]: 37%; MEC [1]: 0.7 µM; CLhep predicted at 1 µM [2]: < 1.67 mL/min/kg; Vd [13]: 2 L/kg; half-life [14]: 0.5 h

For `Nc1nc(-c2nn(Cc3ccccc3F)c3ncccc23)nc(N)c1NC(=O)OC1COC1`, which efflux ratio [3] is on record?
Its efflux ratio is 74.

What about the Papp A→B at 2 h, 2 µM [4] of the same compound?
Its Papp A→B at 2 h, 2 µM is 0.2 ×10⁻⁶ cm/s.

What about the MEC [1] of the same compound?
Its MEC is 2.3 µM.

What about the CLhep predicted at 1 µM [2] of the same compound?
Its CLhep predicted at 1 µM is 1.67 mL/min/kg.

Which MEC [1] does the source give for `CC(C)OC(=O)Nc1c(N)nc(-c2nn(Cc3ccccc3F)c3ncccc23)nc1N` here?
The MEC was 0.8 µM.

What about the CLhep predicted at 1 µM [2] of the same compound?
Its CLhep predicted at 1 µM is 15 mL/min/kg.

Which clearance [7] does the source give for `COC(=O)Nc1c(N)nc(-c2nc(Cc3ccccc3F)c3ncccn23)nc1N` here?
The clearance was 30 mL/min/kg.

What about the MEC [1] of the same compound?
Its MEC is 1.7 µM.

What does the source list for `COC(=O)N(Cc1cccc(F)c1)c1c(N)nc(-c2nn(Cc3ccccc3F)c3ncccc23)nc1N`?
MEC [1]: 0.2 µM; CLhep predicted at 1 µM [2]: 53.3 mL/min/kg

With `CC1(C)CN(c2c(N)nc(-c3nn(Cc4ccccc4F)c4ncccc34)nc2N)C(=O)O1` as the compound, how does the MEC [1] read?
The MEC was 0.2 µM.

And the CLhep predicted at 1 µM [2]?
Its CLhep predicted at 1 µM is 21.7 mL/min/kg.

Which efflux ratio [3] does the source give for `Nc1nc(-c2nn(Cc3ccccc3F)c3ncccc23)nc(N)c1NC(=O)OC1CCC1` here?
The efflux ratio was 25.

And the Papp A→B at 2 h, 2 µM [4]?
The Papp A→B at 2 h, 2 µM was 2.3 ×10⁻⁶ cm/s.

And the MEC [1]?
The MEC was 0.2 µM.

What about the CLhep predicted at 1 µM [2] of the same compound?
The CLhep predicted at 1 µM was 23.3 mL/min/kg.

With `CCN(C(=O)OC)c1c(N)nc(-c2nn(Cc3ccccc3F)c3ncccc23)nc1N` as the compound, how does the MEC [1] read?
Its MEC is 0.2 µM.

What about the CLhep predicted at 1 µM [2] of the same compound?
Its CLhep predicted at 1 µM is 11.7 mL/min/kg.
